Numbered stars: 1 amine (or outer) side, 2 acyl side, 3 side chain; on linkers, the order of the positions; unused ones are H or OH. Square brackets hold non-standard residues; d marks the D form. Peptide text beside a SMILES is read from it. * marks the point of attachment. X1 = O=C(O)c1cc(NC(=S)*)ccc1-c1c2ccc(=O)cc-2oc2cc(O)ccc12; X2 = CN(CCC(=O)*)c1ccc(/N=N/c2ccc([N+](=O)[O-])cc2)cc1; Achc(trans-4) = O=C([C@H]1CC[C@H](N[*:1])CC1)[*:2]; X3 = CN(C)c1ccc(/N=N/c2ccc(CCC(=O)*)cc2)cc1
How the values were obtained:
[1] = target: NAD-dependent protein deacylase sirtuin-6 (Homo sapiens) (UniProt Q8N6T7); assay: Binding affinity to SIRT6 (unknown origin) assessed as increase in fluorescence intensity at 2.5 uM measured at 5 mins interval for 1 hr in presence of NAD+ by fluorometric method relative to control
Sequence of NAD-dependent protein deacylase sirtuin-6 (Homo sapiens) (Q8N6T7 whole entry): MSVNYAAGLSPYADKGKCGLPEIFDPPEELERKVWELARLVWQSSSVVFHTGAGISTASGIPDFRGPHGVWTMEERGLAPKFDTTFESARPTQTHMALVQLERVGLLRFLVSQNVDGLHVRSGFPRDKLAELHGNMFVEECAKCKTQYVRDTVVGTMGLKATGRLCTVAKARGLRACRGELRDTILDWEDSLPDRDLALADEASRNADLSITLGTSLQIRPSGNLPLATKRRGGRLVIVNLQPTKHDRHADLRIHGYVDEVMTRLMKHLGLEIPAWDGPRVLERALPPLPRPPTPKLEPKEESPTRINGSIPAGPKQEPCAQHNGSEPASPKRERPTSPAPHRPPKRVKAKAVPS
How it was run: (§1)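 Each FITC/quencher FRET peptide probe was incubated with recombinant SIRT1–7 in 96-well half-area plates at 37 °C for 1 h. The fluorescence increase is reported as a fold change, SIRT(+) signal over SIRT(−) signal, after 1 h.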

[2] = target: T1, NAD-dependent protein lipoamidase sirtuin-4, mitochondrial (Homo sapiens) (UniProt Q9Y6E7); assay: Binding affinity to SIRT4 (unknown origin) assessed as increase in fluorescence intensity at 2.5 uM measured at 5 mins interval for 1 hr in presence of NAD+ by fluorometric method relative to control; how it was run: as §1
T1 sequence (whole entry): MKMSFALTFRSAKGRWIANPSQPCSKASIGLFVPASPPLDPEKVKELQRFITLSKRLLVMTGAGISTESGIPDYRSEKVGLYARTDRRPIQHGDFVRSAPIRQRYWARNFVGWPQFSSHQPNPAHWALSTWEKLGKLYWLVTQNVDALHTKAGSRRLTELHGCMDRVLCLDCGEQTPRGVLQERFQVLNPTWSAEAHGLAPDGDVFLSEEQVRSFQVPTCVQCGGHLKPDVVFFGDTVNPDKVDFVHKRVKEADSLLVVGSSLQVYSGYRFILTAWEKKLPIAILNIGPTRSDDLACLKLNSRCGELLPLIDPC

[3] = target: T2, NAD-dependent protein deacetylase sirtuin-7 (Homo sapiens) (UniProt Q9NRC8); assay: Binding affinity to SIRT7 (unknown origin) assessed as increase in fluorescence intensity at 2.5 uM measured at 5 mins interval for 1 hr in presence of NAD+ by fluorometric method relative to control; how it was run: as §1
T2 sequence (whole entry): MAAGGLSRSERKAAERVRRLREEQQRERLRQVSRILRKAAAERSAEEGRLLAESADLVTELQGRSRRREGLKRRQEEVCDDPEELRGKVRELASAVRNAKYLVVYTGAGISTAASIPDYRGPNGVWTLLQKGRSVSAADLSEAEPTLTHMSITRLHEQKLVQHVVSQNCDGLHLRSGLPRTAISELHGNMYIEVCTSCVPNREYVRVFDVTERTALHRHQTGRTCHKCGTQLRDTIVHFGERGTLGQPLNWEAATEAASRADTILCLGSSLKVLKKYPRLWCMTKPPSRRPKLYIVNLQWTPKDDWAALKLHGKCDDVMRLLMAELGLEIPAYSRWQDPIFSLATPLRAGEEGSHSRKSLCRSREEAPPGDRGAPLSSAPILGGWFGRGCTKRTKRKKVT

[4] = target: T3, NAD-dependent protein deacetylase sirtuin-1 (Homo sapiens) (UniProt Q96EB6); assay: Binding affinity to SIRT1 (unknown origin) assessed as increase in fluorescence intensity at 2.5 uM measured at 5 mins interval for 1 hr in presence of NAD+ by fluorometric method relative to control; how it was run: as §1
T3 sequence (whole entry): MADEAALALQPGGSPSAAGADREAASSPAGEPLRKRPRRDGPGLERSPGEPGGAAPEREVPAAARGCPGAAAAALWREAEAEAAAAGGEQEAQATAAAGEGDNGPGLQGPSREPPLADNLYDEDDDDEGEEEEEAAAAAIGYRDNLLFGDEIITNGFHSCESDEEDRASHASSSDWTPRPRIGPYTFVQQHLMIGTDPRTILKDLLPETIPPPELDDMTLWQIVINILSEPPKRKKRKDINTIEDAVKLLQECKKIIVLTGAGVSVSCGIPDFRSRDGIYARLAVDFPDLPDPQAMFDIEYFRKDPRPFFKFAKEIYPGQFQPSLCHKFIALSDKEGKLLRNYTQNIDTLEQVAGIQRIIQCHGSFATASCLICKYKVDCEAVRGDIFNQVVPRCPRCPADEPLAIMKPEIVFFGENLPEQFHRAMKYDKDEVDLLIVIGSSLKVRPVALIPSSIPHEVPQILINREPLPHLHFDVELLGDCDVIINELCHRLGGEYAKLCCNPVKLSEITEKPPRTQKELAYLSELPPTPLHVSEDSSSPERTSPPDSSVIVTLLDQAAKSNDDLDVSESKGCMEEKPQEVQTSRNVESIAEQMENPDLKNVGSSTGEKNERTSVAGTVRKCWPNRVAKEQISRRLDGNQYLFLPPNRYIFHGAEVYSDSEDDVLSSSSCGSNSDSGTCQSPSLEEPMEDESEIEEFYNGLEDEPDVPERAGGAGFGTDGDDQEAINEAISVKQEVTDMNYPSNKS

[5] = target: NAD-dependent protein deacylase sirtuin-5, mitochondrial (Homo sapiens) (UniProt Q9NXA8); assay: Binding affinity to SIRT5 (unknown origin) assessed as increase in fluorescence intensity at 2.5 uM measured at 5 mins interval for 1 hr in presence of NAD+ by fluorometric method relative to control; how it was run: as §1
Sequence of NAD-dependent protein deacylase sirtuin-5, mitochondrial (Homo sapiens) (Q9NXA8 37-310 limits assumed): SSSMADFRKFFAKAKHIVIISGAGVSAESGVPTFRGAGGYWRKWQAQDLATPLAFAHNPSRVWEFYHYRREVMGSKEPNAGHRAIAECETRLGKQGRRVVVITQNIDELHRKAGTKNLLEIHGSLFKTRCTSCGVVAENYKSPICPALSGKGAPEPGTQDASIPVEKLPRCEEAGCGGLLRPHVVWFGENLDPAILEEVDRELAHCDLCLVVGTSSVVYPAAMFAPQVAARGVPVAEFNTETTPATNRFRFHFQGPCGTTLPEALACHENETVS

[6] = target: T4, NAD-dependent protein deacetylase sirtuin-2 (Homo sapiens) (UniProt Q8IXJ6); assay: Binding affinity to SIRT2 (unknown origin) assessed as increase in fluorescence intensity at 2.5 uM measured at 5 mins interval for 1 hr in presence of NAD+ by fluorometric method relative to control; how it was run: as §1
T4 sequence (whole entry): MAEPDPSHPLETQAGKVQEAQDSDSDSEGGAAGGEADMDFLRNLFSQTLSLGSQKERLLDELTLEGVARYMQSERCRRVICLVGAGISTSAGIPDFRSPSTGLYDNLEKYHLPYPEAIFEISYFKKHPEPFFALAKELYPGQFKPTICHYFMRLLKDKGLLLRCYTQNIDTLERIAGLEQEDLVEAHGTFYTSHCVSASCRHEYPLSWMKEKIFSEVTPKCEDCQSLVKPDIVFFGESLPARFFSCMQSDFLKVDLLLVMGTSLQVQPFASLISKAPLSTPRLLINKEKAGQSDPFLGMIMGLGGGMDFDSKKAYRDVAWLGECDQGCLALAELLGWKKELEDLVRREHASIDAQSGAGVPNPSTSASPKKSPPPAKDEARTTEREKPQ

[7] = target: T5, NAD-dependent protein deacetylase sirtuin-3, mitochondrial (Homo sapiens) (UniProt Q9NTG7); assay: Binding affinity to SIRT3 (unknown origin) assessed as increase in fluorescence intensity at 2.5 uM measured at 5 mins interval for 1 hr in presence of NAD+ by fluorometric method relative to control; how it was run: as §1
T5 sequence (whole entry): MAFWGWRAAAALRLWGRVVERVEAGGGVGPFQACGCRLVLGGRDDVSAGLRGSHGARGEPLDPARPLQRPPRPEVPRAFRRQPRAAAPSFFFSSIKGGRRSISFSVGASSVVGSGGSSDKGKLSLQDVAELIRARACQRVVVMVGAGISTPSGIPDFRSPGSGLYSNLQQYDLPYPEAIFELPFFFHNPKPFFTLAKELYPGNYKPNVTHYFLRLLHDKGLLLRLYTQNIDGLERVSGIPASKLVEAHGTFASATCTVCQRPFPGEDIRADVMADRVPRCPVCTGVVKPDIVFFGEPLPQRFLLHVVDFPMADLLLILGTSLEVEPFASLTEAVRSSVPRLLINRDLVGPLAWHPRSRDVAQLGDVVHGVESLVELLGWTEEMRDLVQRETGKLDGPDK

Compound | fold change (FC) [1] | fold change (FC) [2] | fold change (FC) [3] | fold change (FC) [4] | fold change (FC) [5] | fold change (FC) [6] | fold change (FC) [7]
C[C@H](NC(=O)CNC(=O)CNC(=O)[C@H]1CC[C@H](NC(=S)Nc2ccc(-c3c4ccc(=O)cc-4oc4cc(O)ccc34)c(C(=O)O)c2)CC1)C(=O)N[C@@H](CCCCNC(=O)CCc1ccc(/N=N/c2ccc(N(C)C)cc2)cc1)C(=O)N[C@@H](CCCNC(=N)N)C(=O)N[C@@H](Cc1c[nH]cn1)C(=O)N[C@@H](CCCNC(=N)N)C(N)=O | 1.05 | 0.92 | 1.01 | 10.9 | 1.03 | 4.72 | 5.45
CC[C@H](C)[C@H](NC(=O)[C@H](CCCNC(=N)N)NC(=O)[C@H](Cc1ccc(O)cc1)NC(=O)[C@H](CC(=O)O)NC(=O)[C@H]1CC[C@H](NC(=S)Nc2ccc(-c3c4ccc(=O)cc-4oc4cc(O)ccc34)c(C(=O)O)c2)CC1)C(=O)N[C@@H](CCCCNC(=O)CCN(C)c1ccc(/N=N/c2ccc([N+](=O)[O-])cc2)cc1)C(=O)N[C@@H](CCCNC(=N)N)C(=O)N[C@@H](Cc1ccc(O)cc1)C(=O)N[C@@H](Cc1c[nH]cn1)C(=O)N[C@H](C(N)=O)[C@@H](C)O (X1-[Achc(trans-4)]DYRIK(X2)RYHT-NH2) | 1.19 | 1.25 | 1.05 | 5.85 | 1.15 | 6.97 | 26.7
C[C@H](NC(=O)[C@@H](NC(=O)[C@H](CCC(N)=O)NC(=O)[C@H]1CC[C@H](NC(=S)Nc2ccc(-c3c4ccc(=O)cc-4oc4cc(O)ccc34)c(C(=O)O)c2)CC1)[C@@H](C)O)C(=O)N[C@@H](CCCNC(=N)N)C(=O)N[C@@H](CCCCNC(=O)CCN(C)c1ccc(/N=N/c2ccc([N+](=O)[O-])cc2)cc1)C(=O)N[C@@H](CO)C(=O)N[C@H](C(=O)NCC(=O)NCC(=O)O)[C@@H](C)O | 9.38 | 1.2 | 1.04 | 6.06 | 1.07 | 4.06 | 

Second part, the compound after the results:

fold change (FC) [1] | fold change (FC) [2] | fold change (FC) [3] | fold change (FC) [4] | fold change (FC) [5] | fold change (FC) [6] | fold change (FC) [7] | Compound
2.55 | 1.04 | 1.09 | 14.7 | 1.07 | 10.3 |  | C[C@H](NC(=O)CNC(=O)CNC(=O)[C@H](CCCCN)NC(=O)[C@H]1CC[C@H](NC(=S)Nc2ccc(-c3c4ccc(=O)cc-4oc4cc(O)ccc34)c(C(=O)O)c2)CC1)C(=O)N[C@@H](CCCCNC(=O)CCN(C)c1ccc(/N=N/c2ccc([N+](=O)[O-])cc2)cc1)C(=O)N[C@@H](CCCNC(=N)N)C(=O)N[C@@H](Cc1c[nH]cn1)C(=O)N[C@@H](CCCNC(=N)N)C(=O)N[C@@H](CCCCN)C(N)=O
3.6 | 1.03 | 1.04 | 13.8 | 1.08 | 5.89 |  | CC(=O)N[C@@H](CCC(N)=O)C(=O)N[C@H](C(=O)N[C@@H](C)C(=O)N[C@@H](CCCNC(=N)N)C(=O)N[C@@H](CCCCNC(=O)CCc1ccc(/N=N/c2ccc(N(C)C)cc2)cc1)C(=O)N[C@@H](CO)C(=O)N[C@H](C(=O)NCC(=O)NCC(=O)NCCCNC(=S)Nc1ccc(-c2c3ccc(=O)cc-3oc3cc(O)ccc23)c(C(=O)O)c1)[C@@H](C)O)[C@@H](C)O
3.36 | 1.2 | 0.99 | 8.86 | 1.05 | 5.64 | 26.2 | CN(CCC(=O)NCCCC[C@H](NC(=O)[C@H](Cc1ccccc1)NC(=O)[C@H](CO)NC(=O)[C@H](CCCCN)NC(=O)[C@H](CCCCN)NC(=O)[C@H]1CC[C@H](NC(=S)Nc2ccc(-c3c4ccc(=O)cc-4oc4cc(O)ccc34)c(C(=O)O)c2)CC1)C(=O)N[C@@H](CCC(=O)O)C(=O)N[C@@H](CCCNC(=N)N)C(=O)N[C@@H](CO)C(=O)N[C@@H](CO)C(N)=O)c1ccc(/N=N/c2ccc([N+](=O)[O-])cc2)cc1 (X1-[Achc(trans-4)]KKSFK(X2)ERSS-NH2)
1.33 | 0.93 | 1.03 | 12 | 1.07 | 5.45 |  | C[C@H](NC(=O)CNC(=O)CNC(=O)[C@H](CCCCN)NC(=O)[C@H]1CC[C@H](NC(=S)Nc2ccc(-c3c4ccc(=O)cc-4oc4cc(O)ccc34)c(C(=O)O)c2)CC1)C(=O)N[C@@H](CCCCNC(=O)CCc1ccc(/N=N/c2ccc(N(C)C)cc2)cc1)C(=O)N[C@@H](CCCNC(=N)N)C(=O)N[C@@H](Cc1c[nH]cn1)C(=O)N[C@@H](CCCNC(=N)N)C(=O)N[C@@H](CCCCN)C(N)=O
1.05 | 1.11 | 1.01 | 4.76 | 1.09 | 1.92 | 1.96 | CC[C@H](C)[C@H](NC(=O)[C@H](CCCNC(=N)N)NC(=O)[C@H](Cc1ccc(O)cc1)NC(=O)[C@H](CC(=O)O)NC(=O)[C@H]1CC[C@H](NC(=S)Nc2ccc(-c3c4ccc(=O)cc-4oc4cc(O)ccc34)c(C(=O)O)c2)CC1)C(=O)N[C@@H](CCCCNC(=O)CCc1ccc(/N=N/c2ccc(N(C)C)cc2)cc1)C(=O)N[C@@H](CCCNC(=N)N)C(=O)N[C@@H](Cc1ccc(O)cc1)C(=O)N[C@@H](Cc1c[nH]cn1)C(=O)N[C@H](C(N)=O)[C@@H](C)O (X1-[Achc(trans-4)]DYRIK(X3)RYHT-NH2)

Source: ChEMBL document CHEMBL4706730, “A Set of Highly Sensitive Sirtuin Fluorescence Probes for Screening Small-Molecular Sirtuin Defatty-Acylase Inhibitors” (ACS Med Chem Lett, 2021)
